Laboratory results from ChEMBL document CHEMBL1146590, “Cytotoxic sesquiterpene lactones from the root of Saussurea lappa” (2003).
Converted amounts (≈) assume the structure as drawn. The source made the active and inactive calls. The calls are words filed in the database; no cut-off is given here.

How the values were obtained:
[1] = test system: HeLa; assay: Cytotoxicity against human HeLa cells after 48 hrs by MTT assay; format: functional; settings: read-out: CD50 (the source's name)
[2] = test system: OVCAR-3; assay: Cytotoxicity against human OVCAR-3 cells after 48 hrs by MTT assay; format: functional; settings: for CC50: OVCAR-3, 48 h, read-out: CD50 (the source's name)
How it was run: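 OVCAR-3 cells were exposed to a range of concentrations for 48 h, and viability was read by MTT colorimetric assay. CD50 was determined by the MTT method. Data are reported as mean ± SD (n = 4).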

[3] = test system: HepG2; assay: Cytotoxicity against human HepG2 cells after 48 hrs by MTT assay; format: functional; settings: for CC50: HepG2, 48 h, read-out: CD50 (the source's name)
[4] = test system: Enterococcus; assay: Antibacterial activity against vancomycin-resistant Enterococcus CKU-17; format: functional
[5] = test system: Staphylococcus aureus; assay: Antibacterial activity against Staphylococcus aureus; format: functional
[6] = test system: Staphylococcus aureus; assay: Antibacterial activity against methicillin-resistant Staphylococcus aureus; format: functional
[7] = test system: Enterococcus faecalis; assay: Antibacterial activity against Enterococcus faecalis; format: functional
[8] = test system: Escherichia coli; assay: Antibacterial activity against Escherichia coli; format: functional
[9] = test system: OVCAR-3 (Homo sapiens); assay: Cytotoxicity against human OVCAR-3 cells after 48 hrs by MTT assay
[10] = test system: OVCAR-3; assay: Cytotoxicity against human OVCAR-3 cells assessed as half cell death at 4 times CD50 up to 2 hrs by MTT assay; format: functional, cell-based
How it was run: (§1)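 OVCAR-3 cells were seeded at 5 × 10^3 per well and grown 24 h. […] Compound was washed out, fresh medium was added, and cells were incubated a further 48 h at 37 °C. Viable cells were read by MTT at OD 570 nm as % of control, mean ± SD (n = 4).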

[11] = test system: OVCAR-3; assay: Cytotoxicity against human OVCAR-3 cells assessed as half cell death at 2 times CD50 after 6 hrs by MTT assay; format: functional, cell-based; how it was run: as §1
[12] = test system: OVCAR-3; assay: Cytotoxicity against human OVCAR-3 cells assessed as half cell death at CD50 after 24 hrs by MTT assay; format: functional, cell-based; how it was run: as §1

| Molecule | CC50 [1] [µg/mL] | Activity [2] | CC50 [2] [µg/mL] | Activity [3] | CC50 [3] [µg/mL] | MIC [4] [µg/mL] | MIC [5] [µg/mL] | MIC [6] [µg/mL] | MIC [7] [µg/mL] | MIC [8] [µg/mL] | Activity [9] | Activity [10] | Activity [11] | Activity [12] |
| --- | --- | --- | --- | --- | --- | --- | --- | --- | --- | --- | --- | --- | --- | --- |
| C=C1C(=O)O[C@@H]2/C=C(\C)CC/C=C(\C)CC[C@@H]12 [COSTUNOLIDE] | 2 (≈ 8.61 µM) | Dose-dependent effect | 2 (≈ 8.61 µM) | Dose-dependent effect | 1.6 (≈ 6.89 µM) | 400 (≈ 1720 µM) | 100 (≈ 430 µM) | 200 (≈ 861 µM) | 400 (≈ 1720 µM) | > 800 | Dose-dependent effect |  |  |  |
| C=C1[C@@H]2[C@H]3OC(=O)[C@@H](C)[C@@H]3CCC(=C)[C@@H]2C[C@H]1O | 65 (≈ 262 µM) |  | 65 (≈ 262 µM) |  | 75 (≈ 302 µM) |  |  |  |  |  |  |  |  |  |
| C=C(CO)[C@@H]1CC[C@@]2(C)CCC[C@@](C)(O)[C@@H]2C1 [ILICIC ALCOHOL] | > 100 |  | > 100 |  | > 100 |  |  |  |  |  |  |  |  |  |
| C=C1CC[C@H]2C(=C)CC[C@@H]3[C@H](OC(=O)[C@@]3(O)CC(C)=O)[C@@H]12 [LAPPALONE] | > 100 |  | > 100 |  | > 100 |  |  |  |  |  |  |  |  |  |
| C[C@@H]1C(=O)O[C@H]2[C@H]1CC[C@@]1(C)[C@H](O)CC[C@@](C)(O)[C@H]21 [COLARTIN] | 100 (≈ 373 µM) |  | 100 (≈ 373 µM) |  | > 100 | > 800 | > 800 |  | > 800 | > 800 |  |  |  |  |
| O=C(N[C@H](CO)[C@H](O)c1ccc([N+](=O)[O-])cc1)C(Cl)Cl [CHLORAMPHENICOL] |  |  |  |  |  | 6.25 (≈ 19.3 µM) |  |  | 6.25 (≈ 19.3 µM) |  |  |  |  |  |
| C=C1CC[C@@H](O)[C@]2(C)CC[C@H]3C(=C)C(=O)O[C@@H]3[C@@H]12 [REYNOSIN] | 7.5 (≈ 30.2 µM) |  | 7.5 (≈ 30.2 µM) |  | 11 (≈ 44.3 µM) | > 800 | 800 (≈ 3220 µM) | > 800 | > 800 | > 800 |  |  |  |  |
| C=C1[C@@H]2[C@H]3OC(=O)C(=C)[C@@H]3CCC(=C)[C@@H]2C[C@H]1O [ISOZALUZANIN C] | 13.5 (≈ 54.8 µM) |  | 7.5 (≈ 30.4 µM) |  | 15 (≈ 60.9 µM) |  |  |  |  |  |  |  |  |  |
| C=C1CC[C@H]2C(=C)CC[C@@H]3[C@H](OC(=O)[C@@]3(O)C[C@]3(C)CCC(=O)[C@]4(C)CC[C@H]5C(=C)C(=O)O[C@@H]5[C@@H]34)[C@@H]12 [LAPPADILACTONE] | 1.8 (≈ 3.64 µM) | Dose-dependent effect | 2.5 (≈ 5.05 µM) | Dose-dependent effect | 2.4 (≈ 4.85 µM) |  |  |  |  |  | Dose-dependent effect | Active | Active | Active |
| C=C1C(=O)O[C@@H]2[C@H]3C(C)=CC[C@@H](O)[C@]3(C)CC[C@@H]12 [SANTAMARIN] | 10 (≈ 40.3 µM) |  | 10 (≈ 40.3 µM) |  | 7.5 (≈ 30.2 µM) | > 800 | 800 (≈ 3220 µM) | 800 (≈ 3220 µM) | > 800 | > 800 |  |  |  |  |
| CN[C@H](CC(C)C)C(=O)N[C@H]1C(=O)N[C@@H](CC(N)=O)C(=O)N[C@H]2C(=O)N[C@H]3C(=O)N[C@H](C(=O)N[C@H](C(=O)O)c4cc(O)cc(O)c4-c4cc3ccc4O)[C@H](O)c3ccc(c(Cl)c3)Oc3cc2cc(c3O[C@@H]2O[C@H](CO)[C@@H](O)[C@H](O)[C@H]2O[C@H]2C[C@](C)(N)[C@H](O)[C@H](C)O2)Oc2ccc(cc2Cl)[C@H]1O [VANCOMYCIN] |  |  |  |  |  | > 100 | 1.56 (≈ 1.08 µM) | 1.56 (≈ 1.08 µM) | 3.13 (≈ 2.16 µM) |  |  |  |  |  |
| C=C1C(=O)O[C@@H]2[C@@H]3[C@](C)(CCC[C@@]3(C)O)CC[C@@H]12 [ARBUSCULIN A] | 7.5 (≈ 30 µM) |  | 7.5 (≈ 30 µM) |  | 10 (≈ 39.9 µM) |  |  |  |  |  |  |  |  |  |
| GENTAMICIN |  |  |  |  |  |  | 0.78 | > 100 |  | 3.13 |  |  |  |  |
| C=C1CC[C@@H](O)[C@]2(C)CC[C@@H](C(=C)C(=O)OCC)[C@H](O)[C@@H]12 | 75 (≈ 255 µM) |  | 75 (≈ 255 µM) |  | 50 (≈ 170 µM) |  |  |  |  |  |  |  |  |  |
| C=C1[C@@H]2[C@H]3OC(=O)C(=C)[C@@H]3CCC(=C)[C@@H]2C[C@@H]1O [ZALUZANIN C] | 22 (≈ 89.3 µM) |  | 15 (≈ 60.9 µM) |  | 34 (≈ 138 µM) |  |  |  |  |  |  |  |  |  |
| C=C1CC[C@@H](O)[C@]2(C)CC[C@@H]3[C@H](OC(=O)[C@H]3C)[C@@H]12 | > 100 |  | 95 (≈ 379 µM) |  | > 100 |  |  |  |  |  |  |  |  |  |
| C=C1CC[C@H]2C(=C)CC[C@H]3C(=C)C(=O)O[C@@H]3[C@@H]12 [DEHYDROCOSTUSLACTONE] | 3.5 (≈ 15.2 µM) | Dose-dependent effect | 2.5 (≈ 10.9 µM) | Dose-dependent effect | 3.5 (≈ 15.2 µM) | > 800 | 400 (≈ 1740 µM) | 800 (≈ 3470 µM) | > 800 | > 800 | Dose-dependent effect |  |  |  |
